Measured values collected from several papers.
Target: Ankyrin repeat and protein kinase domain-containing protein 1 (ANKK1, Homo sapiens, UniProt Q8NFD2)
One construct used (Q8NFD2 1-765): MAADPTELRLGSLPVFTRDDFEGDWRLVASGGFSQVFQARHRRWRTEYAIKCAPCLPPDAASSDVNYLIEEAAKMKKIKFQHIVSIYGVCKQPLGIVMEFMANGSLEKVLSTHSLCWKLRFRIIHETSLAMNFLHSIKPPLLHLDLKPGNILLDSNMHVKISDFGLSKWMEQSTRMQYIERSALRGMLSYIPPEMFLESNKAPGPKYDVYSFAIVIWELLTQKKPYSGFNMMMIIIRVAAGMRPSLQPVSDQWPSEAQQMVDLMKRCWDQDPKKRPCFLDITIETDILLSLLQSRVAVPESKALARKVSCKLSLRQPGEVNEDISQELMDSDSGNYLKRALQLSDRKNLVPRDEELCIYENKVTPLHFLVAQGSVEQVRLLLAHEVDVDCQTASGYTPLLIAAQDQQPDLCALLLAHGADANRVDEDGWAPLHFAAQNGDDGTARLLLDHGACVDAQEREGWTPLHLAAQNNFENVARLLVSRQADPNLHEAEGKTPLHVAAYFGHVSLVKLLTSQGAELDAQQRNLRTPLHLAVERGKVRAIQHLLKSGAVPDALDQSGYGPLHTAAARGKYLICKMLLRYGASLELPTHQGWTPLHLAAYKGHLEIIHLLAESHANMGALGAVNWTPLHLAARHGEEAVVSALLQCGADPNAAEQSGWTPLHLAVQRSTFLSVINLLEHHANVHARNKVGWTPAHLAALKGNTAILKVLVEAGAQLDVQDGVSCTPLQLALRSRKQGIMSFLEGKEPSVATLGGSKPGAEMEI

C[C@@H](c1ccc(-n2cnc3c(N)ncnc32)cc1)N1CCc2nn(C)c(Cc3ccccc3)c2C1=O — remaining binding (binding, competition with immobilised ligand; 0.1 µM): 85%
Cc1cnc(Nc2ccc(C(=O)N3CCC(N4CCCC4)CC3)cc2)nc1-c1cc2ccccc2s1 — remaining binding (binding, competition with immobilised ligand; 1 µM): 62%
O=C(NCC1CCOCC1)c1n[nH]cc1NC(=O)c1c(F)cccc1F — remaining binding (binding, competition with immobilised ligand; 1 µM): 66%
CCC(=O)N[C@@H]1CC[C@H](C(=O)N(C)c2ccc(-c3nc4ccccc4o3)cc2)C1 — remaining binding (cell-free assay, competition with immobilised ligand; 1 µM): 100%
COc1ncc2cc3ccccc3nc2c1C#N — remaining binding (cell-free assay, competition with immobilised ligand; 5 µM): 100%
C[C@H]1CCN(c2nccc(-c3cnn4ncccc34)n2)C1 — remaining binding (binding; 1 µM): 83%
O=C(N1CCS(=O)(=O)CC1)N1C[C@H](c2ccc(OC(F)(F)F)cc2)C[C@H](c2nc(C3CC3)no2)C1 — remaining binding (cell-free assay, competition with immobilised ligand; 1 µM): 100%
O=C(c1ccc(Nc2nccc(-c3cc4ccccc4s3)n2)cc1)N1CCC(N2CCCC2)CC1 — remaining binding (binding, competition with immobilised ligand; 1 µM): 71%
COc1ccc2cc(OCC3(C(=O)O)CN(C(=O)c4ccc(F)cc4)C3)ccc2c1 — remaining binding (cell-free assay, competition with immobilised ligand; 1 µM): 86%
C=CC(=O)N1CCC(C(=O)NCC(=O)N2CCN(c3nc(-c4cnc(N)nc4C(F)F)nc(N4CCOCC4)n3)CC2)CC1 — remaining binding (binding, competition with immobilised ligand; 1 µM): 100%
COc1cnc(Nc2cccc(S(N)(=O)=O)c2)nc1N1CCN(c2ccccc2)C(=O)C1 — remaining binding (binding, competition with immobilised ligand; 1 µM): 82%
O=C(c1ccc(Nc2ncc(Cl)c(-c3ccc(Cl)s3)n2)cc1)N1CCC(N2CCCC2)CC1 — remaining binding (binding, competition with immobilised ligand; 1 µM): 61%
CNC(=O)[C@@H]1CC[C@@H](n2c(-c3ccc4cnccc4c3)nc3ccc(C(=O)NCc4cccc(C(N)=O)c4)cc32)C1 — remaining binding (binding, competition with immobilised ligand; 1 µM): 100%
Cc1cnn2ncc(-c3ccnc(N(C)C)n3)c2c1 — remaining binding (binding; 1 µM): 100%
N#Cc1ccc(Nc2ccc3[nH]c(=O)[nH]c3c2)c(Cl)c1 — remaining binding (cell-free assay, competition with immobilised ligand; 1 µM): 100%
CN(CCCC(F)(F)F)c1nccc(-c2cnn3ncccc23)n1 — remaining binding (binding; 1 µM): 95%
c1cncc(-c2cccc(Nc3nccc(NC4CCCCC4)n3)c2)c1 — remaining binding (binding, competition with immobilised ligand; 10 µM): 47%
C[C@@H]1CN(c2cc(-c3n[nH]c4ccc(OC5(C)CC5)cc34)ncn2)C[C@H](C)O1 — remaining binding (cell-free assay, competition with immobilised ligand; 0.1 µM): 79%
CN(C)c1nccc(-c2cnn3ncccc23)n1 — remaining binding (binding; 1 µM): 100%
c1ccc(N2CCN(Cc3nc4ccccc4[nH]3)CC2)nc1 — remaining binding (binding, competition with immobilised ligand; 1 µM): 100%
F[C@@H]1CCN(c2nccc(-c3cnn4ncccc34)n2)C1 — remaining binding (binding; 1 µM): 100%
